In ChEMBL document CHEMBL2157980, “Discovery of SCH 900229, a Potent Presenilin 1 Selective γ-Secretase Inhibitor for the Treatment of Alzheimer's Disease” (ACS Med Chem Lett, 2012):
Calls of active or inactive are those of the source. The rule behind the calls is not given here.

How the values were obtained:
[1] = biological target: Presenilin-2 (Homo sapiens, UniProt P49810); assay: Inhibition of PS2 gamma-secretase expressed in HEK cells harboring Awe-Lon gene assessed as reduction of amyloid beta-42 production; type: cell-based, HEK293
Chain of Presenilin-2 (P49810 1-297 limits assumed): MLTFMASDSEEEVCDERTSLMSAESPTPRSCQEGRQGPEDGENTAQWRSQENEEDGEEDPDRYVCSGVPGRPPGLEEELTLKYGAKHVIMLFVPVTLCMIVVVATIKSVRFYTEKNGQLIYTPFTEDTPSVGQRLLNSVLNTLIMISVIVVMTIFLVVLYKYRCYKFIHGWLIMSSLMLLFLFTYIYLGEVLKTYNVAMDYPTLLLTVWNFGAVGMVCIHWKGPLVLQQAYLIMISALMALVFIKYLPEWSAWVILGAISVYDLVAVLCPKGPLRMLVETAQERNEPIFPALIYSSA
Chain of Presenilin-2 (P49810 298-448 limits assumed): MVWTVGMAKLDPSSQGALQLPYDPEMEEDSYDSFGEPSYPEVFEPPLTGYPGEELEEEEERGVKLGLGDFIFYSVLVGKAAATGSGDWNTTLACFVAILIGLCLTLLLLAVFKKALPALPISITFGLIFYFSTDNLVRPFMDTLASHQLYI

[2] = biological target: T1, Presenilin-1 (Homo sapiens, UniProt P49768); assay: Inhibition of PS1 gamma-secretase expressed in HEK cells harboring Awe-Lon gene assessed as reduction of amyloid beta-40 production; type: cell-based, HEK293
In short: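 Cell-based Aβ40 production assay in HEK293 cells carrying APP Awe-Lon. IC50 was the average of at least two determinations, with standard deviation 20%.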

[3] = biological target: T1, Presenilin-1; assay: Inhibition of PS1 gamma-secretase assessed as reduction of amyloid beta-40 production by membrane based assay
In short: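 Aβ40 production was measured in a membrane-based assay. IC50 was the average of at least two measurements, with standard deviation 20%.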

[4] = Tmax in monkey at 5 mg/kg, po administered with 0.4% HPMC; settings: rhesus monkey, in vivo
[5] = Volume of distribution at steady state in rat at 5 mg/kg, iv administered with 20% HPbetaCD; type: ADME, organism-based; design: dose 5 mg/kg, route intravenous; settings: in vivo, read-out: Vdss
In short: (§1)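 CL and Vd(ss) came from iv administration at 5 mg/kg in rat and 2.5 mg/kg each in monkey and dog. Values are averages of three animals per species.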

[6] = system: Mus musculus; assay: Antialzheimer activity in po dosed transgenic CRND8 mouse assessed as decrease of amyloid beta-40 level in plasma administered bid for 6 days; type: functional; settings: 144 h
In short: (§2)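 In a subchronic study, CRND8 mice were dosed orally BID for 6 days. Aβ40 lowering in plasma and cortex was measured, and ED50 was derived.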

[7] = Clearance in rat at 5 mg/kg, iv administered with 20% HPbetaCD; type: ADME, organism-based; design: dose 5 mg/kg, route intravenous; settings: in vivo; in short: as §1
[8] = Clearance in monkey at 2.5 mg/kg, iv administered with 0.4% HPMC; type: ADME, organism-based, Macaca mulatta; design: dose 2.5 mg/kg, route intravenous; settings: rhesus monkey, in vivo; in short: as §1
[9] = Cmax in monkey at 5 mg/kg, po administered with 0.4% HPMC; settings: rhesus monkey, in vivo
[10] = Tmax in rat at 10 mg/kg, po administered with 0.4% HPMC; type: ADME, organism-based; design: dose 10 mg/kg, route oral; settings: in vivo
In short: (§3)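 Rats (n = 3) were dosed orally at 10 mg/kg in either 20% HPβCD or 0.4% HPMC. AUC(0−∞), Cmax, Tmax and T1/2 were taken from the oral profile, with averaged values. Bioavailability (F) was referenced to iv dosing at 5 mg/kg.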

[11] = Oral bioavailability in dog at 5 mg/kg administered with 0.4% HPMC; settings: in vivo
[12] = Tmax in dog at 5 mg/kg, po administered with 0.4% HPMC; settings: in vivo
[13] = Half life in monkey at 5 mg/kg, po administered with 0.4% HPMC; settings: rhesus monkey, in vivo
[14] = system: Mus musculus; assay: Antialzheimer activity in B6C3F1 mouse assessed as reduction of amyloid beta-40 level in cortex at 30 mg/kg, po after 3 hrs; type: functional; design: scale not given: the % may be the effect or the level left
In short: (§4)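 B6C3F1 mice were dosed orally at 10 or 30 mg/kg. Aβ40 in plasma and cortex was measured 3 h after dosing and expressed as % change, with lowering shown as negative.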

[15] = biological target: T1, Presenilin-1; assay: Inhibition of PS1 gamma-secretase expressed in HEK cells harboring Awe-Lon gene assessed as notch cleavage; type: cell-based, HEK293
[16] = Volume of distribution at steady state in rat at 5 mg/kg, iv administered with 0.4% HPMC; type: ADME, organism-based; design: dose 5 mg/kg, route intravenous; settings: in vivo, read-out: Vdss; in short: as §1
[17] = Selectivity ratio of IC50 for PS2 gamma-secretase to IC50 for PS1 gamma-secretase
In short: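 Inhibitors were tested against reconstituted γ-secretase complexes containing PS1 or PS2. The result is expressed as the PS2/PS1 ratio of IC50 values.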

[18] = Clearance in dog at 2.5 mg/kg, iv administered with 0.4% HPMC; type: ADME, organism-based, Canis lupus familiaris; design: dose 2.5 mg/kg, route intravenous; settings: in vivo; in short: as §1
[19] = Oral bioavailability in rat at 10 mg/kg administered with 20% HPbetaCD; type: ADME, organism-based; settings: in vivo; in short: as §3
[20] = AUC (0 to infinity) in dog at 5 mg/kg, po administered with 0.4% HPMC; settings: plasma
[21] = system: Mus musculus; assay: Antialzheimer activity in B6C3F1 mouse assessed as reduction of amyloid beta-40 level in plasma at 30 mg/kg, po after 3 hrs; type: functional; design: scale not given: the % may be the effect or the level left; in short: as §4
[22] = AUC (0 to infinity) in rat at 10 mg/kg, po administered with 20% HPbetaCD; type: ADME, organism-based; design: time infinity, dose 10 mg/kg, route oral; settings: plasma; in short: as §3
[23] = AUC (0 to infinity) in rat at 10 mg/kg, po administered with 0.4% HPMC; type: ADME, organism-based; design: time infinity, dose 10 mg/kg, route oral; settings: plasma; in short: as §3
[24] = system: Mus musculus; assay: Toxicity in po dosed transgenic CRND8 mouse assessed as intestinal goblet cell hyperplasia administered bid for 6 days; type: organism-based; settings: in vivo, 144 h
In short: (§5)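 In the same subchronic design (oral BID dosing for 6 days in CRND8 mice), Notch-related effects were examined as thymus size reduction and intestinal goblet cell hyperplasia.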

[25] = Half life in rat at 10 mg/kg, po administered with 20% HPbetaCD; type: ADME, organism-based; design: dose 10 mg/kg, route oral; settings: in vivo; in short: as §3
[26] = Half life in dog at 5 mg/kg, po administered with 0.4% HPMC; settings: in vivo
[27] = system: Mus musculus; assay: Toxicity in po dosed transgenic CRND8 mouse assessed as reduction in thymus size administered bid for 6 days; type: organism-based; settings: in vivo, 144 h; in short: as §5
[28] = Oral bioavailability in monkey at 5 mg/kg administered with 0.4% HPMC; settings: rhesus monkey, in vivo
[29] = Cmax in rat at 10 mg/kg, po administered with 20% HPbetaCD; type: ADME, organism-based; design: dose 10 mg/kg, route oral; settings: in vivo; in short: as §3
[30] = organism: Canis familiaris; assay: Antialzheimer activity in dog assessed as decrease of amyloid beta-40 level in plasma; type: functional, organism-based; settings: Canis lupus familiaris
[31] = system: Mus musculus; assay: Antialzheimer activity in po dosed transgenic CRND8 mouse assessed as decrease of amyloid beta-40 level in cortex administered bid for 6 days; type: functional; settings: 144 h; in short: as §2
[32] = AUC (0 to infinity) in monkey at 5 mg/kg, po administered with 0.4% HPMC; settings: rhesus monkey, plasma
[33] = Tmax in rat at 10 mg/kg, po administered with 20% HPbetaCD; type: ADME, organism-based; design: dose 10 mg/kg, route oral; settings: in vivo; in short: as §3
[34] = Half life in rat at 10 mg/kg, po administered with 0.4% HPMC; type: ADME, organism-based; design: dose 10 mg/kg, route oral; settings: in vivo; in short: as §3
[35] = Clearance in rat at 5 mg/kg, iv administered with 0.4% HPMC; type: ADME, organism-based; design: dose 5 mg/kg, route intravenous; settings: in vivo; in short: as §1
[36] = Oral bioavailability in rat at 10 mg/kg administered with 0.4% HPMC; type: ADME, organism-based; settings: in vivo; in short: as §3
[37] = organism: Canis familiaris; assay: Antialzheimer activity in dog assessed as decrease of amyloid beta-40 level in CSF; type: functional, organism-based; settings: Canis lupus familiaris
[38] = system: Mus musculus; assay: Antialzheimer activity in po dosed transgenic CRND8 mouse assessed as decrease of amyloid beta-40 level in cortex after 3 hrs; type: functional
In short: (§6)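 CRND8 mice received a single acute oral dose. Plasma and cortical Aβ40 were measured at the 3 h time point, and ED50 was derived from the dose response.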

[39] = organism: Canis familiaris; assay: Antialzheimer activity in dog assessed as decrease of amyloid beta-40 level in cortex; type: functional, organism-based; settings: Canis lupus familiaris
[40] = Volume of distribution at steady state in dog at 2.5 mg/kg, iv administered with 0.4% HPMC; type: ADME, organism-based, Canis lupus familiaris; design: dose 2.5 mg/kg, route intravenous; settings: in vivo, read-out: Vdss; in short: as §1
[41] = Cmax in dog at 5 mg/kg, po administered with 0.4% HPMC; settings: in vivo
[42] = Volume of distribution at steady state in monkey at 2.5 mg/kg, iv administered with 0.4% HPMC; type: ADME, organism-based, Macaca mulatta; design: dose 2.5 mg/kg, route intravenous; settings: rhesus monkey, in vivo, read-out: Vdss; in short: as §1
[43] = Cmax in rat at 10 mg/kg, po administered with 0.4% HPMC; type: ADME, organism-based; design: dose 10 mg/kg, route oral; settings: in vivo; in short: as §3
[44] = system: Mus musculus; assay: Antialzheimer activity in po dosed transgenic CRND8 mouse assessed as decrease of amyloid beta-40 level in plasma after 3 hrs; type: functional; in short: as §6
[45] = system: Mus musculus; assay: Antialzheimer activity in transgenic CRND8 mouse assessed as increase of amyloid beta-40 level in plasma at 30 mg/kg, po after 3 hrs; type: functional
In short: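 CRND8 mice were dosed orally at 30 mg/kg. Aβ40 in plasma and cortex was measured 3 h post-dose and reported as % change, negative for lowering and positive for increase.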

SMILES: CCNC(=O)OCC[C@@H]1OCC[C@@]2(S(=O)(=O)c3ccc(Cl)cc3)c3c(F)ccc(F)c3OC[C@@H]12 (racemic)
- IC50 [1]: 20 nM
- IC50 [2]: 48 nM
- IC50 [3]: 24 nM

SMILES: CS(=O)(=O)CC[C@@H]1OCC[C@@]2(S(=O)(=O)c3ccc(Cl)cc3)c3c(F)ccc(F)c3OC[C@@H]12
- Tmax [4]: 1.7 h
- Vd [5]: 5.4 L/kg
- ED50 [6]: 0.4 mg/kg
- clearance [7]: 69 mL/min/kg
- clearance [8]: 8.2 mL/min/kg
- IC50 [1]: 1 nM
- Cmax [9]: 1390 nM
- Tmax [10]: 0.3 h
- bioavailability [11]: 86%
- Tmax [12]: 2 h
- half-life [13]: 4.6 h
- Activity [14]: 78%
- IC50 [15]: 46 nM
- Vd [16]: 3.4 L/kg
- Ratio IC50 [17]: 25
- clearance [18]: 1.7 mL/min/kg
- bioavailability [19]: 29%
- AUC(0-inf) [20]: 85.6 µM·h
- Activity [21]: 89%
- AUC(0-inf) [22]: 1.4 µM·h
- AUC(0-inf) [23]: 1 µM·h
- Activity [24]: Non-toxic
- half-life [25]: 1.1 h
- half-life [26]: 23.9 h
- Activity [27]: Non-toxic
- bioavailability [28]: 45%
- Cmax [29]: 650 nM
- IC50 [2]: 4 nM
- Activity [30]: Active
- ED50 [31]: 0.3 mg/kg
- AUC(0-inf) [32]: 8.9 µM·h
- Tmax [33]: 0.7 h
- half-life [34]: 1 h
- clearance [35]: 20.8 mL/min/kg
- bioavailability [36]: 6.4%
- Activity [37]: Active
- ED50 [38]: 0.4 mg/kg
- Activity [39]: Active
- Vd [40]: 3.1 L/kg
- Cmax [41]: 2740 nM
- Vd [42]: 1.9 L/kg
- Cmax [43]: 240 nM
- IC50 [3]: 1.3 nM
- ED50 [44]: 0.5 mg/kg

SMILES: O=S(=O)(c1ccc(Cl)cc1)[C@]12CCO[C@H](CCO)[C@H]1COc1c(F)ccc(F)c12
- IC50 [3]: 320 nM

SMILES: CC(C)S(=O)(=O)CC[C@@H]1OCC[C@@]2(S(=O)(=O)c3ccc(Cl)cc3)c3c(F)ccc(F)c3OC[C@@H]12 (racemic)
- Ratio IC50 [17]: 6

SMILES: N#CCC[C@@H]1OCC[C@@]2(S(=O)(=O)c3ccc(Cl)cc3)c3c(F)ccc(F)c3OC[C@@H]12 (racemic)
- IC50 [1]: 16 nM
- Ratio IC50 [17]: 6
- IC50 [2]: 37 nM
- Activity [45]: 18%
- IC50 [3]: 22 nM
